OXTR ag = human OXTR agonists, primary screen, fluorescence, CHO-OTR cells, Fluo-8 calcium; hit rate 0.32% among 320,000; Oxytocin receptor (Homo sapiens), P30559; AID 2435, 2010; activation, % at 3 µM; Fluo-8 calcium fluorescence; normalized: DMSO 0%, oxytocin 100%;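 active means activation above the mean of all tested compounds plus 3 SD, cutoff set per screening run, cut at about 20% in these data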;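 further: peak over basal fluorescence ratio from a 100 s FLIPR kinetic read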
Target sequence (P30559 whole entry, looked up): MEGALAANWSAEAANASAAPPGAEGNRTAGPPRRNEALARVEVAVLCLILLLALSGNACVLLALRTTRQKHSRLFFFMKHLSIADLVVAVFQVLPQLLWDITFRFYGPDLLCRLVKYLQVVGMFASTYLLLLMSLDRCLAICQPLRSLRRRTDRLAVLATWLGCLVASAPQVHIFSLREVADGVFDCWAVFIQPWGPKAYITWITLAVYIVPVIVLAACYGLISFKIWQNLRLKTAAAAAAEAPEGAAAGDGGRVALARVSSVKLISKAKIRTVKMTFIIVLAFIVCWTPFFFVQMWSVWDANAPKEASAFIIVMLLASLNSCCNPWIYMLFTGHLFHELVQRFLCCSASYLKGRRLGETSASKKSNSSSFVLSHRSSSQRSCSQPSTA
OXTR potentiator = human OXTR potentiators, primary screen, fluorescence, CHO-OTR cells, Fluo-8 calcium; Oxytocin receptor (Homo sapiens), P30559; AID 2445, 2010; Fluo-8 calcium fluorescence, potentiator mode; 0% = oxytocin EC15, 100% = EC100; hit rate 0.061% among 320,000; activation, % at 3 µM;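 active means activation above that plate's cutoff, the mean activation of tested compounds plus 3 SD, cut at about 6.6% in these data, passing the limit was not always enough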;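 further: 100% uses oxytocin at 75 nM as the full agonist control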
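Assay system: CHO-OTR cells, human receptor / Also added: oxytocin at about EC15, sub-maximal agonist stimulus / Dosing: single dose, 3.0 µM nominal final compound concentration / Incubation: 6 min pre-incubation, 100 s read / Technique: Fluo-8 calcium dye fluorescence / Read-out: % activation vs EC15 and EC100 oxytocin / Benchmarks: EC15 oxytocin low, 75 nM oxytocin high / Replicates: singlicate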
zfTRPN1 agonist = zebrafish TRPN1 channel agonists, primary screen, cell-based, HEK293, calcium fluorescence; HEK293 zebrafish TRPN1-YFP, Fluo-8 calcium fluorescence; 100% = response to 87 µM carbachol; activation, % at 3 µM; hit rate 0.18% among 220,000; AID 1424, 2008;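 active means activation above its plate's cutoff, the mean activation of test wells on that plate plus 3 SD, cut at about 19% in these data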;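 further: 0% = DMSO alone and 100% = 87 µM carbachol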
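Material: zebrafish TRPN1-YFP in HEK293 cells; Doses: single test compound dose, 3 µM nominal, 0.3% DMSO; Timing: dye loading 1 h at 37 °C, then 30 min room temperature; Technique: intracellular calcium fluorescence with Fluo-8; Benchmarks: high carbachol 87 µM, low DMSO alone.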
TRPML3 ag = human TRPML3 channel agonists, primary screen, cell-based, HEK293 TRPML3-YFP, Fluo-8 calcium fluorescence, 3 µM | Mucolipin-3 (Homo sapiens), Q8TDD5 | 100% = the carbachol control signal | activation, % at 3 µM | hit rate 0.29% among 220,000 | AID 1448, 2008;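 active means activation above its plate's cutoff, the mean activation of the plate's test wells plus 3 SD, cut at about 12% in these data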;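 further: 0% = DMSO only wells and 100% = carbachol wells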
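Material: HEK293 cells stably carrying human TRPML3-YFP; compound dosing: single dose, 3 µM final nominal compound, 0.3% DMSO final; incubation: 1-h 37 °C dye load, 5-s basal, 120-s post-compound reads; technique: Fluo-8 intracellular calcium fluorescence, excitation 470-495 nm, emission 515-575 nm; read-out basis: percent activation from peak-to-basal fluorescence ratio, scaled between DMSO and carbachol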
V1aR counter = agonists of human V1a receptor, primary screen, counter-screen for OXTR agonist project, fluorescence, CHO-V1R cells. Vasopressin V1a receptor (Homo sapiens), P37288. Fluo-8 calcium fluorescence, agonist mode; 0% DMSO, 100% 3 nM vasopressin. activation, % at 3 µM. hit rate 0.25% among 320,000;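 active means activation above the mean activation of all tested compounds plus 3 SD, per screening run, cut at about 20% in these data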;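 further: signal is peak over basal fluorescence ratio across a 100 second FLIPR read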
V1R ag confirm = V1a receptor agonists, calcium signal, confirmation, Fluo-8 calcium fluorescence, CHO-V1R cells; activation, % at 3 µM; AID 434964, 2010; agonist; hit rate 20% among 180; shares compounds with V1aR counter;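 active means average activation exceeds primary screen hit cutoff, cut at about 21% in these data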;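 further: peak over basal fluorescence ratio during a 100 s FLIPR read; 0% = DMSO only wells and 100% = 3 nM vasopressin wells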
OXTR ag counter = human OXTR agonists, counter-screen for V1R agonist project, fluorescence, CHO-OTR cells, triplicate. shares compounds with V1aR counter. Fluo-8 calcium fluorescence. activation, % at 3 µM. hit rate 10% among 180. AID 434969, 2010;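 active means mean activation over three repeats above the cutoff from the earlier oxytocin receptor agonist screen, cut at about 20% in these data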;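 further: peak over minimum fluorescence ratio within a 100 second FLIPR read; 0% = DMSO only wells and 100% = oxytocin high control wells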
* marks the source's active call; other numbers are inactive results; nt = no result shown; ! = not confirmed by another sample. Rows were chosen to be rich in hits. Some 0.58% of all compounds tested hit in one or more screens of this group.

SMILES	OXTR ag	OXTR potentiator	zfTRPN1 agonist	TRPML3 ag	V1aR counter	V1R ag confirm	OXTR ag counter
c1cc2c3c(cccc3c1)NC1(CCC3(CC1)Nc1cccc4cccc(c14)N3)N2	11	-17	18	9	32*	4	17
O=C(O)C1(c2ccccc2)CCN(S(=O)(=O)c2ccc(Br)cc2)CC1	0	-6	nt	nt	1	nt	nt
CN(CC(=O)NCc1ccc(F)cc1)CC(=O)Nc1ccc(Cl)c(C(F)(F)F)c1	16	-15	nt	nt	29*	10	13
COc1cccc(/C=N/Nc2nc(Nc3ccccc3)nc(-n3nc(C)cc3C)n2)c1O	15	-21	3	1	21*	6	1
COC(=O)c1cc(CNC(=O)c2ccc(S(=O)(=O)N(C)c3ccccc3)cc2)ccc1OC	5	-7	nt	nt	24*	1	0
Cc1ccc(-c2ccc(=O)n(Cc3ccc(F)cc3)n2)cc1	5	-16	nt	nt	22*	2	-1
Cc1cc(NC(=O)CSCC(=O)Nc2cccc(S(=O)(=O)N3CCCCCC3)c2)no1	0	-1	nt	nt	0	nt	nt
CCCCCCCCCCOC(=O)C[N+](C)(C)C/C=C(/C)Cl	0	-2	-2	-1	3	nt	nt
COc1cccc(-c2c(C(=O)N/N=C/c3ccsc3)nnn2-c2nonc2N)c1	8	-8	nt	nt	25*	17	5
COc1ccc(NC(=O)CN2C(=O)/C(=C3\SC(=S)N(C4CCS(=O)(=O)C4)C3=O)c3ccccc32)cc1 (configuration not stated)	-2	-1	1	1	22*	0	0
COc1ccc(CNCc2ccco2)cc1OCc1ccccc1	3	2	0	1	1	nt	nt
CC(Oc1cccc(Cl)c1)C(=O)Nc1ccc(S(=O)(=O)NC2=NCCCCC2)cc1 (configuration not stated)	14	-16	nt	nt	10	nt	nt
S=C(CN1CCCC1=S)NCCc1ccccc1	0	2	-2	0	0	nt	nt
O=C(Cc1c(F)cccc1Cl)Nc1nc2ccccc2s1	1	-20	0	0	22*	2	-1
CC(C)CSc1nc2c(=O)[nH][nH]c(=O)c2n1Cc1ccccc1	-1	0	0	1	0	nt	nt
CC1CCCCC1NC(=O)CCC(=O)N1CCOc2ccc(Cl)cc21 (configuration not stated)	0	-1	nt	nt	1	nt	nt
CCCCCCCCCCOC(=O)Cn1c(COc2ccc(OC)cc2)[n+](C)c2ccccc21	22*!	-15	nt	nt	30*	0	8
COc1ccc(C(=O)NNC(=S)NC(=O)c2cccs2)cc1	13	-15	nt	nt	9	nt	nt
CC(CC(=O)N1CCN(c2cccc(Cl)c2)CC1)S(=O)(=O)c1ccc2c(c1)NC(=O)CO2 (configuration not stated)	17	-13	nt	nt	21*	7	5
CN(C)NC(=S)Nc1cccc(C(F)(F)F)c1	-1	4	0	0	0	nt	nt
Cc1ccc2c(c1)N(C(=O)CCC(=O)NC1CCCCCC1)CC(C)O2 (configuration not stated)	-2	-4	nt	nt	-1	nt	nt
Nc1nonc1-n1nnc(C(=O)N/N=C/c2cccnc2)c1CSc1ccc(Cl)cc1	15	-8	nt	nt	21*	3	5
O=C(NC(Cc1ccc(O)cc1)C(=O)O)c1ccc2c(c1)OCO2 (configuration not stated)	0	-4	nt	nt	0	nt	nt
CCOC(=O)C1CCN(S(=O)(=O)c2ccc(C)cc2)CC1	0	-9	0	0	0	nt	nt
CCOc1c(OC(C)=O)ccc(/C=C/c2ccc3cccc(OC(C)=O)c3n2)c1[N+](=O)[O-]	0	-9	0	0	0	nt	nt
SMILES	OXTR ag	OXTR potentiator	zfTRPN1 agonist	TRPML3 ag	V1aR counter	V1R ag confirm	OXTR ag counter
CCN1C(=S)SC(=O)C1=C1C=C(C)N(Cc2ccco2)C(C)=C1	19	-25	8	6	24*	23*	18
CNS(=O)(=O)c1cc(S(=O)(=O)NC)c2cccc3c2c1NC3=O	0	-11	nt	nt	1	nt	nt
O=C(Nc1nnc(-c2ccc3c(c2)CCCC3)o1)c1ccccc1	2	-8	2	4	34*	12	4
Nc1c(C(=O)NCc2ccc3c(c2)OCO3)nnn1Cc1ccc(Br)cc1	16	-9	15	8	37*	15	23*
COc1cccc(N2CCN(c3ccc(S(=O)(=O)N4CCN(C)CC4)cc3[N+](=O)[O-])CC2)c1	15	-8	nt	nt	21*	7	6
O=C(CCCC(=O)NCC1CCCO1)NCC1CCCO1 (configuration not stated)	1	0	-1	0	20*	0	0
CCC(NC(=O)c1cc(COc2ccc(C)nc2)on1)c1ccc(C)cc1 (configuration not stated)	12	-18	nt	nt	23*	13	13
Cc1cc(C(=O)OCC(=O)N2CCC(C)CC2)c2ccccc2n1	3	-8	nt	nt	5	nt	nt
CC(=O)N[C@@H]1[C@@H](O)[C@@H]2OC(c3ccccc3)OC[C@H]2O[C@@H]1N=[N+]=[N-] (some centres not stated)	0	-5	nt	nt	0	nt	nt
O=C1c2ccccc2C(=O)N1CCC#Cc1ccc2cc(CCCO)oc(=O)c2c1	15	-11	nt	nt	26*	9	8
COc1cccc2c1C(=O)c1c(O)c3c(c(O)c1C2=O)C[C@@](O)(C(C)=O)C[C@@H]3O[C@H]1C[C@H](N)[C@H](O)[C@H](C)O1	nt	nt	13	8	nt	nt	nt
COC(=O)c1ccccc1NC(=O)CNc1ccc(F)c(S(=O)(=O)N2CCOCC2)c1	4	-3	nt	nt	4	nt	nt
COc1ccc(N(CC(=O)N2CCN(c3cccc(C)c3)C(C)C2)S(=O)(=O)c2c(C)n[nH]c2C)cc1 (configuration not stated)	0	-14	-1	0	23*	0	-1

Compound activity from PubChem BioAssay.
